Values after ≈ are worked out from the molar mass of the structure shown. Active and inactive are the calls of the source. The rule behind the calls is not given here.
How the values were obtained:
MGC-803 = type: functional, Homo sapiens
SMMC-7721 [1] = assay: Induction of apoptosis in human SMMC-7721 cells assessed as necrotic cell level at 5 uM incubated for 48 hrs by FITC/Annexin V staining based flow cytometry (reference value: 2.31%)
SK-HEP1 = type: functional, Homo sapiens
Mus musculus [2] = assay: Tmax in BALB/C mouse at 10 mg/kg, po or 2 mg/kg, iv by LC-MS/MS method; type: ADME, organism-based; conditions: in vivo
Outline: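 Single-dose PK: iv bolus 2 mg/kg in 5% DMSO/40% PEG400/55% saline and/or oral gavage 10 mg/kg as 0.445% microcrystalline cellulose microsuspension; BALB/C nude mice (15−20 g, N = 16 per arm) or male Sprague−Dawley rats (250 ± 20 g, N = 3). Blood at eight (po) or nine (iv) time points into sodium heparin, plasma by LC-MS/MS, noncompartmental analysis.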

SMMC-7721 [3] = assay: Induction of apoptosis in human SMMC-7721 cells assessed as early apoptotic cell level at 5 uM incubated for 48 hrs by FITC/Annexin V staining based flow cytometry (reference value: 2.61%)
[4] = Solubility in 50 mM phosphate buffer at pH 6.5 by HPLC method; type: physicochemical
Outline: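 10 mM DMSO stock dried, residue redissolved in 50 mM phosphate buffer pH 6.5, stirred 1 h and shaken 2 h, left overnight, filtered and analysed by HPLC against calibration standards of 50−500 μM diluted from the DMSO stock.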

Mus musculus [5] = assay: Toxicity in human Bel7404 cells xenografted BALB/C mouse assessed as body weight loss at 50 mg/kg, po qd for 4 weeks; conditions: in vivo, 672 h
Mus musculus [6] = assay: Cmax in BALB/C mouse at 10 mg/kg, po or 2 mg/kg, iv by LC-MS/MS method; type: ADME, organism-based; conditions: in vivo
Outline: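 Female-unspecified BALB/C nude mice (15−20 g, N = 16 per arm); iv bolus 2 mg/kg in 5% DMSO/40% PEG400/55% saline and/or oral gavage 10 mg/kg as 0.445% microcrystalline cellulose microsuspension. Blood sampled at nine (iv) or eight (po) time points into sodium heparin tubes; plasma by LC-MS/MS; noncompartmental analysis.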

[7] = Clearance in human liver microsomes at 1 uM incubated for 10 mins by LC-MS/MS method; type: ADME, Microsome
Outline: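 Liver microsomes (human or mouse, 0.5 mg/mL) in 100 mM potassium phosphate pH 7.4 with 1 μM compound, prewarmed 10 min at 37 °C, started with NADPH (10 mM); stopped at 0, 3, 6, 9, 15, 30 min with ice-cold methanol containing tolbutamide internal standard; LC-MS/MS. Hepatic clearance (mL/min/kg) calculated from intrinsic clearance.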

[8] = target: Voltage-gated inwardly rectifying potassium channel KCNH2 (Homo sapiens, UniProt Q12809); assay: Inhibition of human ERG expressed in CHO cells by patch clamp method; type: cell-based
Cytochrome P450 2D6 = Cytochrome P450 2D6 (Homo sapiens, UniProt P10635); assay: Inhibition of CYP2D6 in human liver microsomes in presence of NADPH by LC-MS/MS method; type: ADME, Microsome
Mus musculus [9] = assay: Down-regulation of CFLAR gene expression in human hepatocellular carcinoma patient tumor xenografted in BALB/C mouse at 100 mg/kg, po administered every other day for 4 weeks by […]; type: functional, organism-based; design: dose 100 mg/kg
Outline: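 Patient-derived HCC xenografts dosed 100 mpk Q2D PO; tumor total RNA (TRIzol, DNase I treated, column-purified) run on a customized 22-gene qRT-PCR array; ΔCt against mean of GAPDH and β-glucuronidase, fold-change relative to day 0 (pre-treatment).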

Mus musculus [10] = assay: Up-regulation of SPINT2 gene expression in human hepatocellular carcinoma patient tumor xenografted in BALB/C mouse at 100 mg/kg, po administered every other day for 4 weeks by […]; type: functional, organism-based; design: dose 100 mg/kg
Outline: (§1)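 Patient HCC tumor fragments (3 × 3 × 3 mm3) implanted subcutaneously in female BALB/c nu/nu mice; at ~200 (150−250) mm3 dosed orally Q2D 100 mpk in 15% Kleptose pH 4.5 tartaric buffer for about four weeks. Tumor RNA (TRIzol, DNase I) run on 22-gene qRT-PCR array, normalized to GAPDH/β-glucuronidase by ΔCt, fold change versus day 0.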

Mus musculus [11] = assay: Up-regulation of CDH1 gene expression in human hepatocellular carcinoma patient tumor xenografted in BALB/C mouse at 100 mg/kg, po administered every other day for 4 weeks by […]; type: functional, organism-based; design: dose 100 mg/kg
Outline: as §1

Mus musculus [12] = assay: Inhibition of Class 1 histone deacetylase in human Bel7404 cells xenografted BALB/C mouse assessed as induction of histone H3 acetylation at 100 mg/kg, po administered every other day for 4 weeks by Western blot method; conditions: Bel-7404
Mus musculus [13] = assay: Up-regulation of CACNA1G gene expression in human hepatocellular carcinoma patient tumor xenografted in BALB/C mouse at 100 mg/kg, po administered every other day for 4 weeks by […]; type: functional, organism-based; design: dose 100 mg/kg
Outline: as §1

Mus musculus [14] = assay: Up-regulation of SOCS1 gene expression in human hepatocellular carcinoma patient tumor xenografted in BALB/C mouse at 100 mg/kg, po administered every other day for 4 weeks by […]; type: functional, organism-based; design: dose 100 mg/kg
Outline: as §1

Mus musculus [15] = assay: Up-regulation of RASSF1 gene expression in human hepatocellular carcinoma patient tumor xenografted in BALB/C mouse at 100 mg/kg, po administered every other day for 4 weeks by […]; type: functional, organism-based; design: dose 100 mg/kg
Outline: as §1

SGC-7901 [16] = assay: Induction of cell cycle arrest in human SGC7901 cells assessed as accumulation at G1/G2 phase incubated for 24 hrs by flow cytometry; type: functional, cell-based
Outline: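 SGC-7901 cells (1 × 10^5, about 50% confluent) treated 24 h with a concentration series; fixed in chilled 70% ethanol 1 h at 4 °C, stained 1 h at room temperature with propidium iodide (50 μg/mL) plus RNase A and 0.05% Triton X-100; analysed by flow cytometry.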

Mus musculus [17] = assay: Up-regulation of CEBPA gene expression in human hepatocellular carcinoma patient tumor xenografted in BALB/C mouse at 100 mg/kg, po administered every other day for 4 weeks by […]; type: functional, organism-based; design: dose 100 mg/kg
Outline: as §1

Mus musculus [18] = assay: Up-regulation of TFPI2 gene expression in human hepatocellular carcinoma patient tumor xenografted in BALB/C mouse at 100 mg/kg, po administered every other day for 4 weeks by […]; type: functional, organism-based; design: dose 100 mg/kg
Outline: as §1

SGC-7901 [19] = assay: Inhibition of Class 1 histone deacetylase in human SGC7901 cells assessed as […] at 0.6 to 5 uM incubated for 24 hrs by Western blot method; type: cell-based
Outline: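 SGC-7901 cells (1 × 10^6) seeded overnight, treated 24 h at indicated concentrations; lysed on ice with protease inhibitor, 15 000 g supernatant; 30 μg protein by SDS-PAGE, nitrocellulose, antibody probing for acetylated histone H3 and p21, ECL detection.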

Mus musculus [20] = assay: Up-regulation of IGFBP3 gene expression in human hepatocellular carcinoma patient tumor xenografted in BALB/C mouse at 100 mg/kg, po administered every other day for 4 weeks by […]; type: functional, organism-based; design: dose 100 mg/kg
Outline: as §1

Voltage-gated inwardly rectifying potassium channel KCNH2, sequence (Q12809 whole entry): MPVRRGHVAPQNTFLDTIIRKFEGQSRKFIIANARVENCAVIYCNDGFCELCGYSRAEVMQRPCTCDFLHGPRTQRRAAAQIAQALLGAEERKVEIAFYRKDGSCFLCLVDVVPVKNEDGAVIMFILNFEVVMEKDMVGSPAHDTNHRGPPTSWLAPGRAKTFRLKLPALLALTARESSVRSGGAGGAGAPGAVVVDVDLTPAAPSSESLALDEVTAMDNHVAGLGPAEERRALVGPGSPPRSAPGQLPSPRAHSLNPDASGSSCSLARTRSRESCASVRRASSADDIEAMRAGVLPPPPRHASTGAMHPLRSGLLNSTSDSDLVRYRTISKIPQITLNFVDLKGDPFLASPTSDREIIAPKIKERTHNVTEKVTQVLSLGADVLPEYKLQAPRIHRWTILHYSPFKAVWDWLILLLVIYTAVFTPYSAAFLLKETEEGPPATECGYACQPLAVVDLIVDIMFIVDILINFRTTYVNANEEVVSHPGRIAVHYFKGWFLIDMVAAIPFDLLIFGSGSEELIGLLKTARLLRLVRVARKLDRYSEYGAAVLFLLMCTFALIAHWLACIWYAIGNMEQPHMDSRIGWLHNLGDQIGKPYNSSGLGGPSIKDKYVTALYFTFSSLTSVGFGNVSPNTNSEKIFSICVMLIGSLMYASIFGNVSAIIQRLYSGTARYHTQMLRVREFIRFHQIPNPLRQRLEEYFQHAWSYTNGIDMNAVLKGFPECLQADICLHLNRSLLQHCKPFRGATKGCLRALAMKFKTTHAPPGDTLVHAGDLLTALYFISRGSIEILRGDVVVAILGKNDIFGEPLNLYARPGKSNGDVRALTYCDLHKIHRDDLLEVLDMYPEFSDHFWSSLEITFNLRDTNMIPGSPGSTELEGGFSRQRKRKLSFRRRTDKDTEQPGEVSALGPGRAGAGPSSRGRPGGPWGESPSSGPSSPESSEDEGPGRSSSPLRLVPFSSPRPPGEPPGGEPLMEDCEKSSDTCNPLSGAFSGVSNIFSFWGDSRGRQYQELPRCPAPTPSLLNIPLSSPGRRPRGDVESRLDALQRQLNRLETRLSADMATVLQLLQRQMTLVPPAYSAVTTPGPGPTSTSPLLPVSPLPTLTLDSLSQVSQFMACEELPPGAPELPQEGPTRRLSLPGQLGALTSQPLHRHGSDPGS
Cytochrome P450 2D6, sequence (P10635 whole entry): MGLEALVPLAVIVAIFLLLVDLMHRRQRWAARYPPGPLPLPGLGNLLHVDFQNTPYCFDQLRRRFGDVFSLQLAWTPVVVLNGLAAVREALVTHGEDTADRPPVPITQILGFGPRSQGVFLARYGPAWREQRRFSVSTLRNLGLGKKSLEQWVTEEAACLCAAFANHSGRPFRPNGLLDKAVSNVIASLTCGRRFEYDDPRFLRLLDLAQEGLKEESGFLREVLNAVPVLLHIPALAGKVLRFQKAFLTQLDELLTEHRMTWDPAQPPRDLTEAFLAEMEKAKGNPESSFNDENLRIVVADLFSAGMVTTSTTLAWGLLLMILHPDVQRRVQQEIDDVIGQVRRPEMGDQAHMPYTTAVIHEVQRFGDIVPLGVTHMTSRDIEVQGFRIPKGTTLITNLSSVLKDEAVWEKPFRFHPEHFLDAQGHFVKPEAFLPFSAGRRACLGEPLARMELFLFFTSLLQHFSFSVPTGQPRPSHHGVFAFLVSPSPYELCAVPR

CN1C[C@H](C(=O)Nc2ccc(Cl)cc2)[C@@H](c2ccc(/C=C/C(=O)Nc3ccccc3N)cc2)C1 [listing 1 of 2 here]
GI90 (MGC-803): 2 µM | Activity (SMMC-7721 [1]): 15.41% | GI90 (SK-HEP1): 2.5 µM | Tmax (Mus musculus [2]): 15 min | Activity (SMMC-7721 [3]): 3.56% | solubility [4]: 136 µg/mL (≈ 286 µM) | Activity (Mus musculus [5]): < 10% | Cmax (Mus musculus [6]): 893 ng/mL

CN1C[C@H](C(=O)Nc2ccc(Cl)cc2)[C@@H](c2ccc(/C=C/C(=O)Nc3ccccc3N)cc2F)C1 (racemic)
CLhep predicted at 1 µM [7]: 14 mL/min/kg | IC50 [8]: 7 µM | IC50 (Cytochrome P450 2D6): 9 µM

CN1C[C@H](C(=O)Nc2ccc(Cl)cc2)[C@@H](c2ccc(/C=C/C(=O)Nc3ccccc3N)cc2)C1 [listing 2 of 2 here]
Activity (Mus musculus [9]): Active | Activity (Mus musculus [10]): inactive | Activity (Mus musculus [11]): inactive | inhibition (Mus musculus [12]): Active | Activity (Mus musculus [13]): Active | Activity (Mus musculus [14]): Active | Activity (Mus musculus [15]): inactive | Activity (SGC-7901 [16]): Dose-dependent effect | Activity (Mus musculus [17]): Active | Activity (Mus musculus [18]): inactive | inhibition (SGC-7901 [19]): Dose-dependent effect | Activity (Mus musculus [20]): Active
